Results on 40 molecules are retold here after ChEMBL document CHEMBL4513216, “Probing the Open Global Health Chemical Diversity Library for Multistage-Active Starting Points for Next-Generation Antimalarials” (ACS Infect Dis, 2020).

The data set is described as follows: Toxicity liver stage against HepG2, at 10uM. In kind it is cell-based. Also on record: test concentration 10 uM, cell line HepG2-A16-CD81EGFP. The following applies: human, HepG2-A16-CD81EGFP cells; read-out: INHIBITION
The essentials:
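Uninfected HepG2-A16-CD81EGFP cells, 3 × 10^3 per well, 1536-well, plated on prespotted compound at 10 μM final, parasite-free screening media added to match infected plates; puromycin 10 μM positive, DMSO 0.5% negative; run in parallel with 48 h PbLuc assay at 37 °C, 5% CO2; viability by CellTiter-Glo luminescence, normalized to controls.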
For `CN(Cc1ccco1)C(=O)CN1CCCCC1Cn1cncn1` (stereo not given), the cytotoxicity at 10 µM worked out at 3.61%.

Regarding `CNc1cncc(C2CCCN2Cc2ccnc(N3CCCC3)n2)n1` (stereo not given), the cytotoxicity at 10 µM is -12.1%. As to `CC1(C)CNC(=O)CN(C(=O)Cc2ccccc2)C1`, the cytotoxicity at 10 µM is -6.92%. The result for `O=c1[nH]cnc2[nH]c(N3CCOCC3)nc12` reads 2.9%.

`O=C(Nc1ccc(CC(=O)N2CCCC2)cc1)NC1CC1`: the cytotoxicity at 10 µM is -2.16%. Regarding `CS(=O)(=O)NCc1ccc(NC(=O)CC2=CCCCC2)cc1`, the cytotoxicity at 10 µM was -2.48%. Turning to `CC(C)c1n[nH]c(C2CN(C(=O)c3ncoc3C(C)C)CCO2)n1` (stereo not given), the cytotoxicity at 10 µM was -7.22%. Consider `CCN(CC1CCOCC1)C(=O)Cn1ccccc1=O`, for which the cytotoxicity at 10 µM was -19.9%. For `Cc1ccc(CCC(=O)N2CCOCC2c2ncon2)c(C)c1` (stereo not given), the cytotoxicity at 10 µM was -6.76%.

As for `O=C1CCC2(CCCN(C(=O)c3ccc[nH]3)C2)CN1CCc1c[nH]cn1` (stereo not given), the cytotoxicity at 10 µM is 0.0773%. For the molecule `O=C(CC1OCCc2ccsc21)NCC1CC1` (stereo not given), the cytotoxicity at 10 µM is 7.18%. Then `COc1c(CNCc2ccc(CN(C)C)cc2)c(C)nn1C`, with 3.87%; and `CCN1CCN(C(=O)c2ccc(Cn3ccccc3=O)o2)CC1`, with -9.39%; and `CN(C)[C@@H]1CCN(C(=O)c2cccn2C)[C@H]1Cc1cnn(C)c1`, with -74.6%. The result for `COc1c(C)cnc(CNC(=O)c2cnc3onc(C)c3c2)c1C` reads 26.3%; that for `CCCN1CCC(CC(=O)N(C)CC(=O)c2ccc(O)cc2)CC1`, 1.73%; that for `Cn1cnc2c1C(COCc1cccnc1)N(Cc1ccccc1)CC2` (stereo not given), 13.5%. On to `O=C(c1cccc2ncccc12)N1CCCC(n2ccnc2)C1` (stereo not given), for which the cytotoxicity at 10 µM was -11.6%. On to `CCc1nc2ccccc2c(=O)n1CC1(O)CCNCC1`, for which the cytotoxicity at 10 µM was -15.3%. Regarding `CN(C)C(=O)[C@H]1C[C@@H]2CCN(Cc3ccncc3)C[C@H]2O1`, the cytotoxicity at 10 µM worked out at 0.866%. The result for `CC(CNC(=O)c1c[nH]nn1)Oc1cccc(Br)c1` (stereo not given) reads -10.3%; that for `CC(NC(=O)NCCCn1ccnc1)c1ccc2c(c1)OCCCO2` (stereo not given), -15.1%; that for `Cc1ccc(-c2cn[nH]c2C2CCCN(c3cnccn3)C2)cc1` (stereo not given), 73.6%. With `Cc1cccc(NC(=O)CN2C(=O)CC(C)(C)c3ccccc32)n1`, the cytotoxicity at 10 µM amounted to 2.2%. On to `O=C(CCCc1nnc(-c2ccccc2)o1)N1CCN(C2CC2)CC1`, for which the cytotoxicity at 10 µM is -12%. As to `COc1ccccc1N1CCN(C(=O)CSCC2CC2)C(C)C1` (stereo not given), the cytotoxicity at 10 µM stood at 4.06%. As for `Cc1ccc(CNC(=O)NCc2nccn2C)c(OC(C)(C)C)c1`, the cytotoxicity at 10 µM was 2.66%. As to `Cc1ccc(C(=O)NCCC(C)C)cc1NS(C)(=O)=O`, the cytotoxicity at 10 µM stood at 10.9%. On to `Cc1nc(-c2ccncc2)ncc1C(C)NC(=O)CN1CCOC1=O` (stereo not given), for which the cytotoxicity at 10 µM came to 3.11%.

Consider `COCCN(C)C(C(=O)O)c1ccc(F)c(C)c1` (stereo not given), for which the cytotoxicity at 10 µM is 1.87%. As for `Cn1cc(S(=O)(=O)NCCc2ccsc2)cn1`, the cytotoxicity at 10 µM was 5.26%. Then `CCc1nc(CSCc2csc(CS(C)(=O)=O)n2)cs1`, with -6.79%; and `Cc1nc(C)n(C2CCCN(C(=O)c3ccc(O)nc3)C2)n1` (stereo not given), with -1.95%; and `CN(C)CCOCC1CN(Cc2ccoc2)Cc2nnn(C)c21` (stereo not given), with -1.53%. As to `CC1(Cc2ccc3c(c2)OCO3)CCCN(S(=O)(=O)N2CCOCC2)C1` (stereo not given), the cytotoxicity at 10 µM is -5.39%. `Cc1nn(CCNc2ncnc3c2NC(=O)CN3)c(C)c1Cl`: the cytotoxicity at 10 µM is 10.5%. Turning to `Cc1ccc(C)c(Oc2cc(-n3nc(C)c(C#N)c3N)nc(C)n2)c1`, the cytotoxicity at 10 µM came to 69.5%.

On to `CN(C)C(=O)[C@H]1CC[C@@H]2[C@@H](CCN2C(=O)N(C)C)O1`, for which the cytotoxicity at 10 µM was 20.3%. `Cc1nc(C)n(CC2CCCCN2Cc2nnc(-c3ccco3)o2)n1` (stereo not given): the cytotoxicity at 10 µM is -10.2%. The result for `O=C(C1CCOC1)N1CCC2(CC1)CN(c1ncccn1)CCO2` (stereo not given) reads -73.2%.
